Results from ChEMBL document CHEMBL4689842, “EUbOPEN Chemogenomics Library wave 1” (2021).

System: HEK-293T
Test: Multiplex assay against HEK293T;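 on Population Tubulin-Different-Phenotype (%): share of the cells with healthy nuclei that show this phenotype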
Assay type: toxicity, cell-based
Settings: human
Method in brief: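 Live cells were stained at seeding with Hoechst33342, BioTracker Green Microtubule Cytoskeleton Dye, MitoTracker Red and Annexin V Alexa Fluor 680. Following compound addition, they were imaged on a CQ1 microscope at 37°C and 5% CO2 and gated by CellPathfinder machine learning into Hoechst high-intensity objects or normal cells, with normal cells split into healthy, pyknosed or fragmented nuclei and pyknosed cells into mitotic or apoptotic. Tubulin, mitochondrial-mass and membrane-permeability phenotypes are per cents of healthy-nucleus cells.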

[1] = 12 h, 1 µM, compound concentration 1 uM, replicate 1
[2] = 12 h, 1 µM, compound concentration 1 uM, replicate 2
[3] = 12 h, 10 µM, compound concentration 10 uM, replicate 1
[4] = 12 h, 10 µM, compound concentration 10 uM, replicate 2
[5] = 24 h, 1 µM, compound concentration 1 uM, replicate 1
[6] = 24 h, 1 µM, compound concentration 1 uM, replicate 2
[7] = 24 h, 10 µM, compound concentration 10 uM, replicate 1
[8] = 24 h, 10 µM, compound concentration 10 uM, replicate 2
[9] = 48 h, 1 µM, compound concentration 1 uM, replicate 1
[10] = 48 h, 1 µM, compound concentration 1 uM, replicate 2
[11] = 48 h, 10 µM, compound concentration 10 uM, replicate 1
[12] = 48 h, 10 µM, compound concentration 10 uM, replicate 2

SMILES: COc1cc2ncn(-c3cc(OCc4ccccc4C(F)(F)F)c(C(N)=O)s3)c2cc1OC [GW843682X]
- Population Apoptotic (%) [1]: 62%
- Population Fragmented Nuclei (%) [1]: 14%
- Population Healthy Nuclei (%) [1]: 44%
- Population Hoechst High Intensity Objects (%) [1]: 13%
- Population Membrane Permeable-Phenotype (%) [1]: 5%
- Population Mitochondria Different-Phenotype (%) [1]: 84%
- Population Mitotic Cells (%) [1]: 37%
- Population Normal (%) [1]: 86%
- Population Pyknosed Nuclei (%) [1]: 40%
- Population Tubulin-Different-Phenotype (%) [1]: 64%
- Total Cell Count [1]: 252
- Population Apoptotic (%) [2]: 25%
- Population Fragmented Nuclei (%) [2]: 4%
- Population Healthy Nuclei (%) [2]: 38%
- Population Hoechst High Intensity Objects (%) [2]: 2%
- Population Membrane Permeable-Phenotype (%) [2]: 11%
- Population Mitochondria Different-Phenotype (%) [2]: 34%
- Population Mitotic Cells (%) [2]: 74%
- Population Normal (%) [2]: 97%
- Population Pyknosed Nuclei (%) [2]: 56%
- Population Tubulin-Different-Phenotype (%) [2]: 47%
- Total Cell Count [2]: 208
- Population Apoptotic (%) [3]: 57%
- Population Fragmented Nuclei (%) [3]: 12%
- Population Healthy Nuclei (%) [3]: 54%
- Population Hoechst High Intensity Objects (%) [3]: 14%
- Population Membrane Permeable-Phenotype (%) [3]: 9%
- Population Mitochondria Different-Phenotype (%) [3]: 97%
- Population Mitotic Cells (%) [3]: 42%
- Population Normal (%) [3]: 85%
- Population Pyknosed Nuclei (%) [3]: 33%
- Population Tubulin-Different-Phenotype (%) [3]: 97%
- Total Cell Count [3]: 272
- Population Apoptotic (%) [4]: 31%
- Population Fragmented Nuclei (%) [4]: 11%
- Population Healthy Nuclei (%) [4]: 50%
- Population Hoechst High Intensity Objects (%) [4]: 4%
- Population Membrane Permeable-Phenotype (%) [4]: 11%
- Population Mitochondria Different-Phenotype (%) [4]: 88%
- Population Mitotic Cells (%) [4]: 68%
- Population Normal (%) [4]: 96%
- Population Pyknosed Nuclei (%) [4]: 38%
- Population Tubulin-Different-Phenotype (%) [4]: 99%
- Total Cell Count [4]: 250
- Population Apoptotic (%) [5]: 56%
- Population Fragmented Nuclei (%) [5]: 11%
- Population Healthy Nuclei (%) [5]: 39%
- Population Hoechst High Intensity Objects (%) [5]: 19%
- Population Membrane Permeable-Phenotype (%) [5]: 7%
- Population Mitochondria Different-Phenotype (%) [5]: 81%
- Population Mitotic Cells (%) [5]: 43%
- Population Normal (%) [5]: 80%
- Population Pyknosed Nuclei (%) [5]: 49%
- Population Tubulin-Different-Phenotype (%) [5]: 73%
- Total Cell Count [5]: 252
- Population Apoptotic (%) [6]: 24%
- Population Fragmented Nuclei (%) [6]: 5%
- Population Healthy Nuclei (%) [6]: 41%
- Population Hoechst High Intensity Objects (%) [6]: 4%
- Population Membrane Permeable-Phenotype (%) [6]: 3%
- Population Mitochondria Different-Phenotype (%) [6]: 43%
- Population Mitotic Cells (%) [6]: 75%
- Population Normal (%) [6]: 95%
- Population Pyknosed Nuclei (%) [6]: 53%
- Population Tubulin-Different-Phenotype (%) [6]: 65%
- Total Cell Count [6]: 205
- Population Apoptotic (%) [7]: 71%
- Population Fragmented Nuclei (%) [7]: 11%
- Population Healthy Nuclei (%) [7]: 57%
- Population Hoechst High Intensity Objects (%) [7]: 15%
- Population Membrane Permeable-Phenotype (%) [7]: 6%
- Population Mitochondria Different-Phenotype (%) [7]: 96%
- Population Mitotic Cells (%) [7]: 28%
- Population Normal (%) [7]: 84%
- Population Pyknosed Nuclei (%) [7]: 31%
- Population Tubulin-Different-Phenotype (%) [7]: 90%
- Total Cell Count [7]: 270
- Population Apoptotic (%) [8]: 57%
- Population Fragmented Nuclei (%) [8]: 14%
- Population Healthy Nuclei (%) [8]: 53%
- Population Hoechst High Intensity Objects (%) [8]: 3%
- Population Membrane Permeable-Phenotype (%) [8]: 3%
- Population Mitochondria Different-Phenotype (%) [8]: 95%
- Population Mitotic Cells (%) [8]: 42%
- Population Normal (%) [8]: 96%
- Population Pyknosed Nuclei (%) [8]: 32%
- Population Tubulin-Different-Phenotype (%) [8]: 96%
- Total Cell Count [8]: 264
- Population Apoptotic (%) [9]: 53%
- Population Fragmented Nuclei (%) [9]: 17%
- Population Healthy Nuclei (%) [9]: 31%
- Population Hoechst High Intensity Objects (%) [9]: 17%
- Population Membrane Permeable-Phenotype (%) [9]: 3%
- Population Mitochondria Different-Phenotype (%) [9]: 84%
- Population Mitotic Cells (%) [9]: 46%
- Population Normal (%) [9]: 82%
- Population Pyknosed Nuclei (%) [9]: 50%
- Population Tubulin-Different-Phenotype (%) [9]: 72%
- Total Cell Count [9]: 248
- Population Apoptotic (%) [10]: 55%
- Population Fragmented Nuclei (%) [10]: 7%
- Population Healthy Nuclei (%) [10]: 63%
- Population Hoechst High Intensity Objects (%) [10]: 2%
- Population Membrane Permeable-Phenotype (%) [10]: 13%
- Population Mitochondria Different-Phenotype (%) [10]: 36%
- Population Mitotic Cells (%) [10]: 44%
- Population Normal (%) [10]: 97%
- Population Pyknosed Nuclei (%) [10]: 29%
- Population Tubulin-Different-Phenotype (%) [10]: 67%
- Total Cell Count [10]: 220
- Population Apoptotic (%) [11]: 72%
- Population Fragmented Nuclei (%) [11]: 18%
- Population Healthy Nuclei (%) [11]: 46%
- Population Hoechst High Intensity Objects (%) [11]: 12%
- Population Membrane Permeable-Phenotype (%) [11]: 3%
- Population Mitochondria Different-Phenotype (%) [11]: 96%
- Population Mitotic Cells (%) [11]: 27%
- Population Normal (%) [11]: 87%
- Population Pyknosed Nuclei (%) [11]: 34%
- Population Tubulin-Different-Phenotype (%) [11]: 85%
- Total Cell Count [11]: 260
- Population Apoptotic (%) [12]: 59%
- Population Fragmented Nuclei (%) [12]: 7%
- Population Healthy Nuclei (%) [12]: 42%
- Population Hoechst High Intensity Objects (%) [12]: 4%
- Population Membrane Permeable-Phenotype (%) [12]: 7%
- Population Mitochondria Different-Phenotype (%) [12]: 92%
- Population Mitotic Cells (%) [12]: 40%
- Population Normal (%) [12]: 95%
- Population Pyknosed Nuclei (%) [12]: 50%
- Population Tubulin-Different-Phenotype (%) [12]: 92%
- Total Cell Count [12]: 247
